According to ChEMBL document CHEMBL1157638, “Fluorescent epigenetic small molecule induces expression of the tumor suppressor ras-association domain family 1A and inhibits human prostate xenograft” (J Med Chem, 2010):
Activity calls are given as the source filed them. The rule behind the calls is not given here.

Columns and labels:
HOP-92 = assay: Growth inhibition of human HOP92 cells assessed as cell growth at 1 nM relative to untreated control; assay type: functional; details: read-out: Activity
Outline: (§1)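 Run externally at the National Cancer Institute as a 59-cell-line panel screen, with concentrations up to 100 μM. Growth was scored relative to control, where negative growth or total cell kill was possible. Data are in the Supporting Information.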

SW-620 [1] = assay: Growth inhibition of human SW620 cells; assay type: functional
NCI-H23 = assay: Growth inhibition of human NCI-H23 cells assessed as cell growth at 10 uM relative to untreated control; assay type: functional; details: read-out: Activity
UO-31 [2] = assay: Growth inhibition of human UO31 cells assessed as cell growth at 1 uM relative to untreated control; assay type: functional; details: read-out: Activity
[3] = target: DNA (cytosine-5)-methyltransferase 1 (Homo sapiens) (UniProt P26358); assay: Inhibition of DNA methyltransferase activity in human PC3 cells at 2 uM after 3 days; assay type: cell-based; details: PC-3
Outline: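 PC-3 cells in complete growth medium treated 3 days with compound, then harvested. Nuclear extracts prepared by kit protocol, and DNMT activity measured with a commercial DNMT activity kit against untreated cells. Mean of three independent experiments ± SEM.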

HCT-15 = assay: Growth inhibition of human HCT15 cells; assay type: functional; outline: as §1
HOP-62 [4] = assay: Growth inhibition of human HOP62 cells; assay type: functional; outline: as §1
HOP-62 [5] = assay: Growth inhibition of human HOP62 cells assessed as cell growth at 1 nM relative to untreated control; assay type: functional; details: read-out: Activity; outline: as §1
M14 [6] = assay: Growth inhibition of human M14 cells assessed as cell growth at 10 nM relative to untreated control; assay type: functional; details: read-out: Activity
SR = assay: Growth inhibition of human SR cells; assay type: functional
SW-620 [7] = assay: Growth inhibition of human SW620 cells assessed as cell growth at 100 nM relative to untreated control; assay type: functional; details: read-out: Activity
RXF 393 = assay: Growth inhibition of human RXF393 cells assessed as cell growth at 1 uM relative to untreated control; assay type: functional; details: read-out: Activity
CAKI-1 = assay: Growth inhibition of human Caki1 cells assessed as cell growth at 10 uM relative to untreated control; assay type: functional; details: read-out: Activity; outline: as §1
SK-MEL-28 = assay: Growth inhibition of human SK-MEL-28 cells assessed as cell growth at 10 uM relative to untreated control; assay type: functional; details: read-out: Activity
NCI-H322M = assay: Growth inhibition of human NCI-H322M cells assessed as cell growth at 10 uM relative to untreated control; assay type: functional; details: read-out: Activity
SN12C = assay: Growth inhibition of human SN12C cells assessed as cell growth at 10 uM relative to untreated control; assay type: functional; details: read-out: Activity
Mus musculus = assay: Toxicity in BALB/c mouse up to 550 mg/kg, po; assay type: organism-based; design: dose 550 mg/kg, route oral; details: in vivo
A549 = assay: Growth inhibition of human A549 cells; assay type: functional
DU-145 = assay: Growth inhibition of human DU145 cells; assay type: functional; outline: as §1
NCI-H226 = assay: Growth inhibition of human NCI-H226 cells assessed as cell growth at 10 uM relative to untreated control; assay type: functional; details: read-out: Activity
SK-MEL-2 = assay: Growth inhibition of human SK-MEL-2 cells assessed as cell growth at 1 nM relative to untreated control; assay type: functional; details: read-out: Activity
HCC 2998 = assay: Growth inhibition of human HCC2998 cells assessed as cell growth at 1 nM relative to untreated control; assay type: functional; details: read-out: Activity; outline: as §1
ACHN [8] = assay: Growth inhibition of human ACHN cells assessed as cell growth at 10 nM relative to untreated control; assay type: functional; details: read-out: Activity
UACC-62 = assay: Growth inhibition of human UACC62 cells assessed as cell growth at 1 nM relative to untreated control; assay type: functional; details: read-out: Activity
[9] = Growth inhibition of human […] cells assessed as cell growth at 100 nM relative to untreated control; assay type: functional; details: read-out: Activity
HCT-116 = assay: Growth inhibition of human HCT116 cells assessed as cell growth at 10 nM relative to untreated control; assay type: functional; details: read-out: Activity; outline: as §1
HT-29 [10] = assay: Growth inhibition of human HT-29 cells assessed as cell growth at 100 nM relative to untreated control; assay type: functional; details: read-out: Activity
786-0 = assay: Growth inhibition of human 786-0 cells; assay type: functional
KM12 = assay: Growth inhibition of human KM12 cells assessed as cell growth at 10 uM relative to untreated control; assay type: functional; details: read-out: Activity
OVCAR-8 = assay: Growth inhibition of human OVCAR8 cells assessed as cell growth at 10 uM relative to untreated control; assay type: functional; details: read-out: Activity
A498 = assay: Growth inhibition of human A498 cells assessed as cell growth at 1 nM relative to untreated control; assay type: functional; details: read-out: Activity
UO-31 [11] = assay: Growth inhibition of human UO31 cells assessed as cell growth at 100 nM relative to untreated control; assay type: functional; details: read-out: Activity
NCI-H522 [12] = assay: Growth inhibition of human NCI-H522 cells assessed as cell growth at 1 uM relative to untreated control; assay type: functional; details: read-out: Activity
IGROV-1 = assay: Growth inhibition of human IGROV1 cells assessed as cell growth at 1 nM relative to untreated control; assay type: functional; details: read-out: Activity
EKVX = assay: Growth inhibition of human EKVX cells assessed as cell growth at 10 nM relative to untreated control; assay type: functional; details: read-out: Activity; outline: as §1
SNB-19 = assay: Growth inhibition of human SNB19 cells assessed as cell growth at 1 nM relative to untreated control; assay type: functional; details: read-out: Activity
NCI/ADR-RES = assay: Growth inhibition of human NCI/ADR-RES cells assessed as cell growth at 10 uM relative to untreated control; assay type: functional; details: read-out: Activity
NCI-H522 [13] = assay: Growth inhibition of human NCI-H522 cells assessed as cell growth at 10 nM relative to untreated control; assay type: functional; details: read-out: Activity
HT-29 [14] = assay: Growth inhibition of human HT-29 cells assessed as cell growth at 10 nM relative to untreated control; assay type: functional; details: read-out: Activity
ACHN [15] = assay: Growth inhibition of human ACHN cells assessed as cell growth at 10 uM relative to untreated control; assay type: functional; details: read-out: Activity
M14 [16] = assay: Growth inhibition of human M14 cells; assay type: functional
SF-295 = assay: Growth inhibition of human SF295 cells; assay type: functional
OVCAR-5 = assay: Growth inhibition of human OVCAR5 cells assessed as cell growth at 1 nM relative to untreated control; assay type: functional; details: read-out: Activity
LOX IMVI = assay: Growth inhibition of human LOXIMVI cells assessed as cell growth at 1 uM relative to untreated control; assay type: functional; details: read-out: Activity
HT-29 [17] = assay: Growth inhibition of human HT-29 cells assessed as cell growth at 1 uM relative to untreated control; assay type: functional; details: read-out: Activity
NCI-H522 [18] = assay: Growth inhibition of human NCI-H522 cells assessed as cell growth at 100 nM relative to untreated control; assay type: functional; details: read-out: Activity
[19] = read-out: LC50 (the source's name)

Sequence of DNA (cytosine-5)-methyltransferase 1 (Homo sapiens) (P26358 whole entry): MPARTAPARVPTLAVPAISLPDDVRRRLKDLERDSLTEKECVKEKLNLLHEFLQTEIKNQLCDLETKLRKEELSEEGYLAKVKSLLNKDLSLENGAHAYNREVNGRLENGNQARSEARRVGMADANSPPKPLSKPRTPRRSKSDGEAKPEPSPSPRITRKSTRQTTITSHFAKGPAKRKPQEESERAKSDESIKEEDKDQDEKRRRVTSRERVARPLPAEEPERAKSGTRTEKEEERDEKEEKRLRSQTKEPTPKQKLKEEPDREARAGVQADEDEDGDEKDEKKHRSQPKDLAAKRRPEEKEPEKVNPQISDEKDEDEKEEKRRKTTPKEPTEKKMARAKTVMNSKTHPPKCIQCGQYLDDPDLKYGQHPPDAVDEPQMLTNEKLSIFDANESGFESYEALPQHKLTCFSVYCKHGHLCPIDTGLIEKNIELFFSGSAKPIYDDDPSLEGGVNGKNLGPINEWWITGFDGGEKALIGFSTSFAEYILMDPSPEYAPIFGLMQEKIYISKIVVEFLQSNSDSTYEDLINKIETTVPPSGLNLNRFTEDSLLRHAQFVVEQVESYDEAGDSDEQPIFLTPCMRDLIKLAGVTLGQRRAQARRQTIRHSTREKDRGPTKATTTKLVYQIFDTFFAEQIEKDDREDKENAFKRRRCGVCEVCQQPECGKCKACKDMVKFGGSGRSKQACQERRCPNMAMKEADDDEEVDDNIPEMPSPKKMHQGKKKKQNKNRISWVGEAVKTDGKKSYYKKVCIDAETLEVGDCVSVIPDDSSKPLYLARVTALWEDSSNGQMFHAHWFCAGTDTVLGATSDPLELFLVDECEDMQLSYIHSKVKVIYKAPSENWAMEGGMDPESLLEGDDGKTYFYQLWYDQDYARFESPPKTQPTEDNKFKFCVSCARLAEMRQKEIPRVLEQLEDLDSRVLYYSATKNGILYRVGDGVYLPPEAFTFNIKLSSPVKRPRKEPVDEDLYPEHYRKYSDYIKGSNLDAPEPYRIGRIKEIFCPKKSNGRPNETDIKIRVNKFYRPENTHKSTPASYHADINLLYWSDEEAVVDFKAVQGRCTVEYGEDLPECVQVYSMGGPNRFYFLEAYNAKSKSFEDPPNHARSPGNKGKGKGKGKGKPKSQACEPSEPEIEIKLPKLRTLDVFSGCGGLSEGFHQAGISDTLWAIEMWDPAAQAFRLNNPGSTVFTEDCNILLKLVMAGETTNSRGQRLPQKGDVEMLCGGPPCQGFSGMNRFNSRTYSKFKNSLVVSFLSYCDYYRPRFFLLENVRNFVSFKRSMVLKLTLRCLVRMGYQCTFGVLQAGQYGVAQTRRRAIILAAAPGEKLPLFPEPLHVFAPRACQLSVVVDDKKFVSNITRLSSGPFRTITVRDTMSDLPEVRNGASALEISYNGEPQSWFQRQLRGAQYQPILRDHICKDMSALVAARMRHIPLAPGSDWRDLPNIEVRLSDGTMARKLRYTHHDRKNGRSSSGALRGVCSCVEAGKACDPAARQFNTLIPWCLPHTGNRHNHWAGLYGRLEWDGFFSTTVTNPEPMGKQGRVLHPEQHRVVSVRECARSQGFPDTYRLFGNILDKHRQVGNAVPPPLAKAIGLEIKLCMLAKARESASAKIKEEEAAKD

COc1ccc2c(c1)[nH]c1c(C)c(OS(=O)(=O)c3cccc4c(N(C)C)cccc34)ccc12
growth at 0.001 µM (HOP-92): 101% | GI50 (SW-620 [1]): 4.32 µM | TGI (SW-620 [1]): > 100 µM | CC50 (SW-620 [1]; [19]): > 100 µM | growth at 10 µM (NCI-H23): 8% | growth at 1 µM (UO-31 [2]): 54% | Activity [3]: Active | GI50 (HCT-15): 4.35 µM | TGI (HCT-15): > 100 µM | CC50 (HCT-15; [19]): > 100 µM | GI50 (HOP-62 [4]): 17.3 µM | TGI (HOP-62 [4]): > 100 µM | CC50 (HOP-62 [4]; [19]): > 100 µM | growth at 0.001 µM (HOP-62 [5]): 101% | growth at 0.01 µM (M14 [6]): 105% | GI50 (SR): 3.51 µM | TGI (SR): > 100 µM | CC50 (SR; [19]): > 100 µM | growth at 0.1 µM (SW-620 [7]): 95% | growth at 1 µM (RXF 393): -29% | growth at 10 µM (CAKI-1): 26% | growth at 10 µM (SK-MEL-28): 19% | growth at 10 µM (NCI-H322M): 34% | growth at 10 µM (SN12C): 30% | Activity (Mus musculus): Non-toxic | GI50 (A549): 4.98 µM | TGI (A549): > 100 µM | CC50 (A549; [19]): > 100 µM | GI50 (DU-145): 3.54 µM | TGI (DU-145): > 100 µM | CC50 (DU-145; [19]): > 100 µM | growth at 10 µM (NCI-H226): 39% | growth at 0.001 µM (SK-MEL-2): 115% | growth at 0.001 µM (HCC 2998): 99% | growth at 0.01 µM (ACHN [8]): 102% | growth at 0.001 µM (UACC-62): 89% | growth at 0.1 µM [9]: 90% | growth at 0.01 µM (HCT-116): 106% | growth at 0.1 µM (HT-29 [10]): 96% | GI50 (786-0): 5.42 µM | TGI (786-0): > 100 µM | CC50 (786-0; [19]): > 100 µM | growth at 10 µM (KM12): 6% | growth at 10 µM (OVCAR-8): 24% | growth at 0.001 µM (A498): 93% | growth at 0.1 µM (UO-31 [11]): 92% | growth at 1 µM (NCI-H522 [12]): 50% | growth at 0.001 µM (IGROV-1): 111% | growth at 0.01 µM (EKVX): 96% | growth at 0.001 µM (SNB-19): 97% | growth at 10 µM (NCI/ADR-RES): 15% | growth at 0.01 µM (NCI-H522 [13]): 101% | growth at 0.01 µM (HT-29 [14]): 106% | growth at 10 µM (ACHN [15]): 21% | GI50 (M14 [16]): 50.2 µM | TGI (M14 [16]): > 100 µM | CC50 (M14 [16]; [19]): > 100 µM | GI50 (SF-295): 3.4 µM | TGI (SF-295): > 100 µM | CC50 (SF-295; [19]): > 100 µM | growth at 0.001 µM (OVCAR-5): 107% | growth at 1 µM (LOX IMVI): 31% | growth at 1 µM (HT-29 [17]): 13% | growth at 0.1 µM (NCI-H522 [18]): 100%
